Results as given in ChEMBL document CHEMBL3351374, “Semisynthetic teicoplanin derivatives as new influenza virus binding inhibitors: synthesis and antiviral studies” (Bioorg Med Chem Lett, 2014).
In brackets after ≈: the same amount, converted by molar mass.

Tests used:
Influenza B virus [1] = assay: Antiviral activity against Influenza B virus (B/HK/05/1972) infected in MDCK cells assessed as reduction in host cell viability after 72 hrs by MTS assay; format: functional, cell-based; details: B/Hong Kong/05/1972, MDCK
Influenza A virus [2] = assay: Antiviral activity against Influenza A virus A/Virginia/ATCC3/2009 infected in MDCK cells assessed as reduction in host cell viability after 72 hrs by MTS assay; format: functional, organism-based; details: A/Virginia/ATCC3/2009, MDCK
Influenza A virus [3] = assay: Antiviral activity against Influenza A virus A/Virginia/ATCC3/2009 infected in MDCK cells assessed as virus-induced cytopathic effect after 72 hrs by microscopy; format: functional, organism-based; details: A/Virginia/ATCC3/2009, MDCK
[4] = Antiviral activity against Influenza A virus (A/HK/7/1987(H3N2)) infected in MDCK cells assessed as virus-induced cytopathic effect after 72 hrs by microscopy; format: functional, cell-based, Influenza A virus (A/Hong Kong/7/1987(H3N2))
Influenza A virus [5] = assay: Antiviral activity against Influenza A virus (A/PR/8/34(H1N1)) infected in MDCK cells assessed as reduction in host cell viability after 72 hrs by MTS assay; format: functional, organism-based; details: A/Puerto Rico/8/1934(H1N1)
[6] = Cytotoxicity against MDCK cells assessed as reduction in cell viability after 72 hrs by MTS assay; format: cell-based, Canis lupus familiaris; details: dog
[7] = Cytotoxicity against MDCK cells assessed as change in cell morphology after 72 hrs by microscopy; format: cell-based, Canis lupus familiaris; details: dog
Summary of the method: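 Uninfected MDCK cells exposed to compound. MCC is the minimal concentration causing minimal alterations in cell morphology, assessed by microscopy.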

[8] = Antiviral activity against Influenza A virus (A/HK/7/1987(H3N2)) infected in MDCK cells assessed as reduction in host cell viability after 72 hrs by MTS assay; format: functional, cell-based, Influenza A virus (A/Hong Kong/7/1987(H3N2))
Influenza B virus [9] = assay: Antiviral activity against Influenza B virus (B/HK/05/1972) infected in MDCK cells assessed as virus-induced cytopathic effect after 72 hrs by microscopy; format: functional, cell-based; details: B/Hong Kong/05/1972, MDCK
[10] = Selectivity ratio of MCC for MDCK cells assessed as change in cell morphology after 72 hrs by microscopy to EC50 for Influenza A virus A/Virginia/ATCC3/2009 infected in MDCK cells; format: cell-based; details: dog
[11] = Retention time of the compound by HPLC method; format: physicochemical
Influenza A virus [12] = assay: Antiviral activity against Influenza A virus (A/PR/8/34(H1N1)) infected in MDCK cells assessed as virus-induced cytopathic effect after 72 hrs by microscopy; format: functional, organism-based; details: A/Puerto Rico/8/1934(H1N1)
[13] = Cytotoxicity against chicken RBC assessed as minimum concentration required for hemagglutination by microscopy; format: cell-based, Gallus gallus; details: erythrocyte
Summary of the method: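 Chicken red blood cells incubated with compound without virus. The value is the minimal concentration causing hemagglutination.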

[14] = Selectivity ratio of CC50 for MDCK cells assessed as reduction in cell viability after 72 hrs by MTS assay to EC50 for Influenza A virus A/Virginia/ATCC3/2009 infected in MDCK cells; format: cell-based; details: dog, read-out: Ratio CC50/EC50
[15] = Inhbition of Influenza A virus (A/X-31(H3N2) hemagglutinin binding to 2 hrs compound pre-incubated MDCK cells assessed as reduction in viral RNA measured after 1 hr by RT-qPCR analysis; format: cell-based
Summary of the method: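 Influenza virus binding to MDCK host cells measured with compound at 50, 10, 2 and 0.4 µM.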

Enterococcus faecalis [16] = assay: Antibacterial activity against vanA gene-positive Enterococcus faecalis 15376 by broth microdilution method; format: functional
[17] = system: Staphylococcus epidermidis; assay: Antibacterial activity against biofilm forming Staphylococcus epidermidis ATCC 35984 by broth microdilution method; format: functional
Influenza A virus [18] = assay: Antiviral activity against Influenza A virus infected in chicken RBC assessed as minimum concentration required for inhibition of 2 hemagglutinating units of virus-induced hemagglutination after 1 hr by microscopy; format: functional
Summary of the method: (§1)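 Chicken red blood cells incubated with virus at 1, 2 or 4 HA-U plus compound. The value is the minimal concentration causing inhibition of hemagglutination.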

Staphylococcus aureus [19] = assay: Antibacterial activity against methicillin-sensitive Staphylococcus aureus ATCC 29213 by broth microdilution method; format: functional
Enterococcus faecalis [20] = assay: Antibacterial activity against vanA gene-positive Enterococcus faecalis ATCC 51299 by broth microdilution method; format: functional
Enterococcus faecalis [21] = assay: Antibacterial activity against Enterococcus faecalis ATCC 29212 by broth microdilution method; format: functional
[22] = system: Staphylococcus epidermidis; assay: Antibacterial activity against biofilm forming Staphylococcus epidermidis harboring mecA gene by broth microdilution method; format: functional
Bacillus spizizenii = assay: Antibacterial activity against Bacillus subtilis ATCC 6633 by broth microdilution method; format: functional
Influenza A virus [23] = assay: Antiviral activity against Influenza A virus infected in chicken RBC assessed as minimum concentration required for inhibition of 1 hemagglutinating unit of virus-induced hemagglutination after 1 hr by microscopy; format: functional; summary of the method: as §1
Staphylococcus aureus [24] = assay: Antibacterial activity against methicillin-resistant Staphylococcus aureus ATCC 33591 by broth microdilution method; format: functional
Influenza A virus [25] = assay: Antiviral activity against Influenza A virus infected in chicken RBC assessed as minimum concentration required for inhibition of 4 hemagglutinating units of virus-induced hemagglutination after 1 hr by microscopy; format: functional; summary of the method: as §1

| Compound | EC50 (Influenza B virus [1]) [µM] | EC50 (Influenza A virus [2]) [µM] | EC50 (Influenza A virus [3]) [µM] | EC50 [4] [µM] | EC50 (Influenza A virus [5]) [µM] | CC50 at 72 h [6] [µM] | MCC at 72 h [7] [µM] | EC50 [8] [µM] | EC50 (Influenza B virus [9]) [µM] | Retention_time [11] [min] | EC50 (Influenza A virus [12]) [µM] | MIC (Enterococcus faecalis [16]) [µg/mL] | MIC [17] [µg/mL] | MIC (Staphylococcus aureus [19]) [µg/mL] | MIC (Enterococcus faecalis [20]) [µg/mL] | MIC (Enterococcus faecalis [21]) [µg/mL] | MIC [22] [µg/mL] | MIC (Bacillus spizizenii) [µg/mL] | MIC (Staphylococcus aureus [24]) [µg/mL] | other results |
| --- | --- | --- | --- | --- | --- | --- | --- | --- | --- | --- | --- | --- | --- | --- | --- | --- | --- | --- | --- | --- |
| NC12CC3CC(CC(C3)C1)C2 [AMANTADINE] | > 500 | > 500 | > 500 | 0.45 | 111 | > 500 | > 500 | 0.5 | > 500 | – | – | – | – | – | – | – | – | – | – | – |
| CCCCCCCCO[C@@H]1[C@@H](OCCCCCCCC)[C@@H](OC)O[C@H](COCCOCCOCCOCCOCc2cn([C@H]3C(=O)N[C@@H]4Cc5ccc(c(Cl)c5)Oc5cc6cc(c5O)Oc5ccc(cc5Cl)[C@@H](O[C@@H]5O[C@H](CO)[C@@H](O)[C@H](O)[C@H]5NC(C)=O)[C@@H]5NC(=O)[C@H](NC(=O)[C@@H]6NC(=O)[C@@H](NC4=O)c4cc(O)cc(c4)Oc4cc3ccc4O)c3ccc(O)c(c3)-c3c(O)cc(O)cc3[C@@H](C(=O)O)NC5=O)nn2)[C@H]1OCc1ccc(OC)cc1 [listing 1 of 2 here] | 1.5 | < 0.8 | 1.4 | 1.8 | 1.2 | 11 | 20 | 1.2 | > 100 | 8.16 | 0.8 | – | – | – | – | – | – | – | – | selectivity ratio at 72 h [10]: 4; Activity [13]: 50 µM; selectivity ratio at 72 h [14]: 4; IC50 [15]: 4.7 µM |
| CC(=O)N[C@H]1[C@H]([C@H](O)[C@H](O)CO)OC(C(=O)O)=C[C@@H]1NC(=N)N [ZANAMIVIR] | 9.4 | 20 | 45 | 8.9 | 0.5 | > 100 | > 100 | 9 | 12 | – | 0.47 | – | – | – | – | – | – | – | – | – |
| CCCCCCCCO[C@@H]1[C@@H](OCCCCCCCC)[C@@H](OC)O[C@H](COCCOCCOCCOCCOCc2cn([C@H]3C(=O)N[C@@H]4Cc5ccc(c(Cl)c5)Oc5cc6cc(c5O)Oc5ccc(cc5Cl)[C@@H](O[C@@H]5O[C@H](CO)[C@@H](O)[C@H](O)[C@H]5NC(C)=O)[C@@H]5NC(=O)[C@H](NC(=O)[C@@H]6NC(=O)[C@@H](NC4=O)c4cc(O)cc(c4)Oc4cc3ccc4O)c3ccc(O)c(c3)-c3c(O)cc(O)cc3[C@@H](C(=O)O)NC5=O)nn2)[C@H]1OCc1ccc(OC)cc1 [listing 2 of 2 here] | – | – | – | – | – | – | – | – | – | – | – | 128 (≈ 58.7 µM) | 16 (≈ 7.34 µM) | 128 (≈ 58.7 µM) | 256 (≈ 117 µM) | 32 (≈ 14.7 µM) | 256 (≈ 117 µM) | 256 (≈ 117 µM) | 64 (≈ 29.3 µM) | Activity (Influenza A virus [18]): 6.3 µM; Activity (Influenza A virus [23]): 0.78 µM; Activity (Influenza A virus [25]): 12 µM |
| CC(N)C12CC3CC(CC(C3)C1)C2 (stereo unspecified) [RIMANTADINE] | > 500 | > 500 | > 500 | 0.051 | 5.3 | > 500 | ≥ 500 | 0.046 | > 500 | – | 4.6 | – | – | – | – | – | – | – | – | – |
| C.CCCCCCCCO[C@H]1[C@@H](OC)O[C@H](COCCOCCOCCOCCOCc2cn([C@H]3C(=O)N[C@@H]4Cc5ccc(c(Cl)c5)Oc5cc6cc(c5O)Oc5ccc(cc5Cl)[C@@H](O[C@@H]5O[C@H](CO)[C@@H](O)[C@H](O)[C@H]5NC(C)=O)[C@@H]5NC(=O)[C@H](NC(=O)[C@@H]6NC(=O)[C@@H](NC4=O)c4cc(O)cc(c4)Oc4cc3ccc4O)c3ccc(O)c(c3)-c3c(O)cc(O)cc3[C@@H](C(=O)O)NC5=O)nn2)[C@@H](O)[C@@H]1OCCCCCCCC [listing 1 of 2 here] | > 100 | 1.3 | 1.8 | 2.3 | > 100 | 12 | ≥ 4 | 2.2 | > 100 | 8.17 | > 100 | – | – | – | – | – | – | – | – | selectivity ratio at 72 h [10]: 4; Activity [13]: 50 µM; selectivity ratio at 72 h [14]: 4; IC50 [15]: 7 µM |
| COc1ccc(CO[C@H]2[C@H](OC)[C@@H](OC)[C@@H](OC)O[C@@H]2COCCOCCOCCOCCOCc2cn([C@H]3C(=O)N[C@@H]4Cc5ccc(c(Cl)c5)Oc5cc6cc(c5O)Oc5ccc(cc5Cl)[C@@H](O[C@@H]5O[C@H](CO)[C@@H](O)[C@H](O)[C@H]5NC(C)=O)[C@@H]5NC(=O)[C@H](NC(=O)[C@@H]6NC(=O)[C@@H](NC4=O)c4cc(O)cc(c4)Oc4cc3ccc4O)c3ccc(O)c(c3)-c3c(O)cc(O)cc3[C@@H](C(=O)O)NC5=O)nn2)cc1 [listing 1 of 2 here] | > 100 | > 100 | > 100 | > 100 | > 100 | 47 | ≥ 20 | > 100 | > 100 | 5.73 | > 100 | – | – | – | – | – | – | – | – | – |
| COc1ccc(CO[C@H]2[C@H](OC)[C@@H](OC)[C@@H](OC)O[C@@H]2COCCOCCOCCOCCOCc2cn([C@H]3C(=O)N[C@@H]4Cc5ccc(c(Cl)c5)Oc5cc6cc(c5O)Oc5ccc(cc5Cl)[C@@H](O[C@@H]5O[C@H](CO)[C@@H](O)[C@H](O)[C@H]5NC(C)=O)[C@@H]5NC(=O)[C@H](NC(=O)[C@@H]6NC(=O)[C@@H](NC4=O)c4cc(O)cc(c4)Oc4cc3ccc4O)c3ccc(O)c(c3)-c3c(O)cc(O)cc3[C@@H](C(=O)O)NC5=O)nn2)cc1 [listing 2 of 2 here] | – | – | – | – | – | – | – | – | – | – | – | 32 (≈ 16.1 µM) | 16 (≈ 8.06 µM) | 16 (≈ 8.06 µM) | 32 (≈ 16.1 µM) | 32 (≈ 16.1 µM) | 32 (≈ 16.1 µM) | 16 (≈ 8.06 µM) | 32 (≈ 16.1 µM) | – |
| C.CCCCCCCCO[C@H]1[C@@H](OC)O[C@H](COCCOCCOCCOCCOCc2cn([C@H]3C(=O)N[C@@H]4Cc5ccc(c(Cl)c5)Oc5cc6cc(c5O)Oc5ccc(cc5Cl)[C@@H](O[C@@H]5O[C@H](CO)[C@@H](O)[C@H](O)[C@H]5NC(C)=O)[C@@H]5NC(=O)[C@H](NC(=O)[C@@H]6NC(=O)[C@@H](NC4=O)c4cc(O)cc(c4)Oc4cc3ccc4O)c3ccc(O)c(c3)-c3c(O)cc(O)cc3[C@@H](C(=O)O)NC5=O)nn2)[C@@H](O)[C@@H]1OCCCCCCCC [listing 2 of 2 here] | – | – | – | – | – | – | – | – | – | – | – | 8 | 8 | 16 | 4 | 2 | 256 | 4 | 8 | Activity (Influenza A virus [18]): 0.78 µM; Activity (Influenza A virus [23]): 0.39 µM; Activity (Influenza A virus [25]): 3.1 µM |
| NC(=O)c1ncn([C@@H]2O[C@H](CO)[C@@H](O)[C@H]2O)n1 [RIBAVIRIN] | 8.2 | – | – | 6.8 | 21 | > 100 | ≥ 20 | 7.3 | – | – | – | – | – | – | – | – | – | – | – | – |
